In ChEMBL document CHEMBL1156125, “Pentacycle derivatives as cannabinoid CB1 receptor ligands” (Bioorg Med Chem Lett, 2009):

Tests used:
[1] = molecular target: Cannabinoid receptor 1 (Rattus norvegicus, UniProt P20272); assay: Displacement of [3H]CP-55940 from CB1 receptor in Sprague-Dawley rat cerebellar membrane; design: species or system Cerebellum
How it was run: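 Pelleted membranes were incubated with 3 nM [3H]CP55,940, 0.5% fatty-acid-free BSA and a range of ligand concentrations for 1 h at 30 °C. Bound ligand was filtered on PEI-soaked GF/B and counted by scintillation; IC50 reported.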

[2] = molecular target: Cannabinoid receptor 2 (Homo sapiens, UniProt P34972); assay: Displacement of [3H]WIN-552122 from human CB2 receptor expressed in CHOK1 cells; type: cell-based, CHO-K1
How it was run: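 Membranes came from CHO K-1 cells transfected with human CB2 and were prepared in TME buffer (pH 7.4) with centrifugation at 48,000g. Competition used 3 nM [3H]WIN55,212-2 in TME with 0.5% fatty-acid-free BSA across a range of ligand concentrations, 1 h at 30 °C.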

[3] = Selectivity ratio of IC50 for human CB2 to IC50 for rat CB1
How it was run: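 Competitive radioligand binding in TME buffer (50 mM Tris–HCl, 1 mM EDTA, 3 mM MgCl2, pH 7.4) with 0.5% fatty-acid-free BSA, 1 h at 30 °C. rCB1 used male Sprague-Dawley rat cerebellar membranes with 3 nM [3H]CP55,940. hCB2 used membranes from CHO K-1 cells transfected with human CB2, with 3 nM [3H]WIN55,212-2. Bound ligand was filtered and counted by scintillation. Ratio = hCB2 IC50 / rCB1 IC50.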

[4] = Cmax in rat at 5 mg/kg, po after 1.3 hrs; type: ADME, organism-based; design: dose 5 mg/kg, route oral; details: in vivo
[5] = system: Rattus norvegicus; assay: Systemic clearance in rat at 5 mg/kg, po; type: ADME, organism-based; design: dose 5 mg/kg, route oral; details: in vivo
[6] = Elimination half life in rat at 5 mg/kg, po; type: ADME, organism-based; design: dose 5 mg/kg, route oral; details: in vivo, read-out: beta t1/2 (converted)
[7] = Oral bioavailability in rat at 5 mg/kg; type: ADME, organism-based; details: in vivo
[8] = molecular target: Cannabinoid receptor 1 (Homo sapiens) (UniProt P21554); assay: Binding affinity to human CB1 receptor expressed in CHO cells by luciferase reporter gene assay
Sequence of Cannabinoid receptor 1 (Homo sapiens) (P21554 whole entry, looked up): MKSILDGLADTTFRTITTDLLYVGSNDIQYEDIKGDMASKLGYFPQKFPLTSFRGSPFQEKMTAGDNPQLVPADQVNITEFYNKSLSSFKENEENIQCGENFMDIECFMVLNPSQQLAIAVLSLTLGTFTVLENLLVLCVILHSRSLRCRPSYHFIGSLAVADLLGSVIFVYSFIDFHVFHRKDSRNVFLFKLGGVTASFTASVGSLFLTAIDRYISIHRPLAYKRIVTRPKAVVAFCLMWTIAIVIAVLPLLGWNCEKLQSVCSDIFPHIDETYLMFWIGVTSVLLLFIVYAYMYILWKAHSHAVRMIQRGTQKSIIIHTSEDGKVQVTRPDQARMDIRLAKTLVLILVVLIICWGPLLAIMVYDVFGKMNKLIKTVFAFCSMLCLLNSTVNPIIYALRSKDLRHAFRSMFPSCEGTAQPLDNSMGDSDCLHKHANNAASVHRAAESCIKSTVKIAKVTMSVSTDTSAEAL

Sequence of Cannabinoid receptor 2 (P34972 whole entry): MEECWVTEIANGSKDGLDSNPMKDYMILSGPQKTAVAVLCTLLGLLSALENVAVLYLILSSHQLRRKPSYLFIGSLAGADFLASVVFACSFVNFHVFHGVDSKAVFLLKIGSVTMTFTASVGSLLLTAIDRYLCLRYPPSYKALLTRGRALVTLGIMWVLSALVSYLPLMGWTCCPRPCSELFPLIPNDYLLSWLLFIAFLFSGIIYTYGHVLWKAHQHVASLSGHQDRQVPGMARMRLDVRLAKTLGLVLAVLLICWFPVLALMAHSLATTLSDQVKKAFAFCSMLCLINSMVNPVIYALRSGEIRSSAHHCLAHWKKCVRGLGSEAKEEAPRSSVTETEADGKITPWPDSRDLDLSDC
Sequence of Cannabinoid receptor 1 (P20272 whole entry): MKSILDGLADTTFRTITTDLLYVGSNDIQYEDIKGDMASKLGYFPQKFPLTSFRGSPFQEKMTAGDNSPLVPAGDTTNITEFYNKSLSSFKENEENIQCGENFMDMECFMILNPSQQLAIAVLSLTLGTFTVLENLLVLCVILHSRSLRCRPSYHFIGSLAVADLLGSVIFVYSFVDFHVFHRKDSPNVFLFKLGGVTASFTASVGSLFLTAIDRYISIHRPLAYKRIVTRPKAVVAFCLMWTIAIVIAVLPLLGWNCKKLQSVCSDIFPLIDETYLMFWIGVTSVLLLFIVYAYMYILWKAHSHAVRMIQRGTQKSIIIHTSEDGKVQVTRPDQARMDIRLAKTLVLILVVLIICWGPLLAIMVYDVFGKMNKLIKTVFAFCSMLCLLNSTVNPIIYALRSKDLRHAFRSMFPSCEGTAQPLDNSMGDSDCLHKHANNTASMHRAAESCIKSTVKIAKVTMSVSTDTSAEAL

Row | Compound | IC50 [1] [nM] | other results
1 | Cc1nnc(-c2c(-c3nnc(C4(c5ccc(Cl)cc5)CC4)o3)nn(-c3ccc(Cl)cc3Cl)c2-c2ccc(Br)cc2)o1 | 4.91 | 
2 | Cc1nnc(-c2c(-c3nnc(C4(C(F)(F)F)CC4)o3)nn(-c3ccc(Cl)cc3Cl)c2-c2ccc(Cl)cc2)o1 | 14.7 | 
3 | Cc1nnc(-c2c(-c3nnc(C4(C(F)(F)F)CC4)o3)nn(-c3ccc(Cl)cc3Cl)c2-c2ccc(Cl)cc2)s1 | 4.14 | 
4 | Cc1nnc(-c2c(-c3nnc(C4(C(F)(F)F)CC4)o3)nn(-c3ccc(Cl)cc3Cl)c2-c2ccc(Br)cc2)o1 | 4.7 | 
5 | Cc1nnc(-c2c(-c3nnc(C4(C(F)(F)F)CC4)s3)nn(-c3ccc(Cl)cc3Cl)c2-c2ccc(Br)cc2)o1 | 4.86 | 
6 | Cc1nnc(-c2c(-c3nnc(C4(c5ccc(Cl)cc5)CC4)o3)nn(-c3ccc(Cl)cc3Cl)c2-c2ccc(Cl)cc2)s1 | 10.3 | 
7 | Cc1nnc(-c2c(-c3nnc(C(C)(C)C)o3)nn(-c3ccc(Cl)cc3Cl)c2-c2ccc(Cl)cc2)o1 | 6.47 | 
8 | Cc1nnc(-c2c(-c3nnc(C(C)(C)C)s3)nn(-c3ccc(Cl)cc3Cl)c2-c2ccc(Br)cc2)s1 | 2.56 | IC50 [2]: 427 nM; Ratio IC50 [3]: 167
9 | Cc1nnc(-c2c(-c3nnc(C(C)(C)C)s3)nn(-c3ccc(Cl)cc3Cl)c2-c2ccc(Br)cc2)o1 | 4.93 | 
10 | Cc1nnc(-c2c(-c3nnc(C4(c5ccc(Cl)cc5)CC4)s3)nn(-c3ccc(Cl)cc3Cl)c2-c2ccc(Cl)cc2)s1 | 3.03 | 
11 | Cc1nnc(-c2c(-c3nnc(C4(C(F)(F)F)CC4)s3)nn(-c3ccc(Cl)cc3Cl)c2-c2ccc(Cl)cc2)s1 | 7.39 | 
12 | Cc1nnc(-c2c(-c3nnc(C4(c5ccc(Cl)cc5)CC4)s3)nn(-c3ccc(Cl)cc3Cl)c2-c2ccc(Br)cc2)o1 | 4.44 | 
13 | Cc1nnc(-c2c(-c3nnc(C4(c5ccc(Cl)cc5)CC4)s3)nn(-c3ccc(Cl)cc3Cl)c2-c2ccc(Br)cc2)s1 | 3.7 | IC50 [2]: > 10000 nM; Ratio IC50 [3]: > 2700
14 | Cc1nnc(-c2c(-c3nnc(C(C)(C)C)o3)nn(-c3ccc(Cl)cc3Cl)c2-c2ccc(Br)cc2)s1 | 3.69 | 
15 | Cc1nnc(-c2c(-c3nnc(C(C)(C)C)o3)nn(-c3ccc(Cl)cc3Cl)c2-c2ccc(Br)cc2)o1 | 2.56 | IC50 [2]: 414 nM; Ratio IC50 [3]: 162
16 | Cc1nnc(-c2c(-c3nnc(C4(c5ccc(Cl)cc5)CC4)s3)nn(-c3ccc(Cl)cc3Cl)c2-c2ccc(Cl)cc2)o1 | 3.23 | 
17 | Cc1nnc(-c2c(-c3nnc(C(C)(C)C)o3)nn(-c3ccc(Cl)cc3Cl)c2-c2ccc(Cl)cc2)s1 | 2.83 | 
18 | Cc1nnc(-c2c(-c3nnc(C4(c5ccc(Cl)cc5)CC4)o3)nn(-c3ccc(Cl)cc3Cl)c2-c2ccc(Cl)cc2)o1 | 3.93 | 
19 | Cc1nnc(-c2c(-c3nnc(C4(C(F)(F)F)CC4)s3)nn(-c3ccc(Cl)cc3Cl)c2-c2ccc(Br)cc2)s1 | 4.21 | 
20 | Cc1nnc(-c2c(-c3nnc(C4(C(F)(F)F)CC4)s3)nn(-c3ccc(Cl)cc3Cl)c2-c2ccc(Cl)cc2)o1 | 26.9 | 
21 | Cc1nnc(-c2c(-c3nnc(C4(c5ccc(Cl)cc5)CC4)o3)nn(-c3ccc(Cl)cc3Cl)c2-c2ccc(Br)cc2)s1 | 2.13 | 
22 | Cc1nnc(-c2c(-c3nnc(C4(C(F)(F)F)CC4)o3)nn(-c3ccc(Cl)cc3Cl)c2-c2ccc(Br)cc2)s1 | 1.72 | IC50 [2]: 245 nM; Ratio IC50 [3]: 142; Cmax [4]: 30 ng/mL; clearance [5]: 12.6 mL/min/kg; half-life [6]: 1100 min; bioavailability [7]: 7.2%; IC50 [8]: 38.5 nM
